# Assay results reported in ChEMBL document CHEMBL1255440, “An antimicrobial peptide that targets DNA repair intermediates in vitro inhibits Salmonella growth within murine macrophages” (Antimicrob Agents Chemother, 2010).
# Legend:
# Salmonella typhimurium [1] = assay: Antibacterial activity against 1 MOI Salmonella enterica subsp. enterica serovar Typhimurium infected in mouse peritoneal macrophages assessed as reduction in bacterial growth at 150 uM after 24 hrs relative to DMSO control; assay type: functional; set-up: scale not given: the % may be the effect or the level left
# Outline: (§1)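 J774A.1 cells or thioglycolate-elicited BALB/c peritoneal macrophages seeded at 200,000/well, overnight 37°C 5% CO2; infected with GFP strain SDT1416, 1 h invasion, washed, 1 h in DMEM with 15 μg/ml gentamicin. Then fresh DMEM plus 15 μg/ml gentamicin with or without peptide (DMSO vehicle) for 24 h at 37°C; macrophages lysed with 1% Triton X-100, plated on LB agar for CFU.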
# Salmonella typhimurium [2] = assay: Antibacterial activity against 10 MOI Salmonella enterica subsp. enterica serovar Typhimurium G785 transfected with SOS-inducible beta-galactosidase reporter infected in mouse J774A1 cells assessed as bacterial number at 50 uM after 4 hrs postinfection; assay type: functional, J774.A1
# Outline: (§2)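 J774A.1 cells infected at MOI 10 with sulA promoter-lacZ reporter strain G785 using the gentamicin-protection protocol, treated with peptide (DMSO vehicle controls) plus 15 μg/ml gentamicin for 4 or 24 h. Released bacteria were plated for colony counts in parallel, and were incubated with 33 μM C12FDG (with 0.2 mM EDTA) in LB for 2 h at 37°C. Flow cytometry gave % fluorescein-positive among LPS-antibody-positive particles; Wilcoxon exact test.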
# Salmonella typhimurium [3] = assay: Antibacterial activity against 10 MOI Salmonella enterica subsp. enterica serovar Typhimurium G785 transfected with SOS-inducible beta-galactosidase reporter infected in mouse J774A1 cells assessed as SOS induction at 100 uM after 4 hrs postinfection; assay type: functional, J774.A1; outline: as §2
# Salmonella typhimurium [4] = assay: Antibacterial activity against 10 MOI Salmonella enterica subsp. enterica serovar Typhimurium G785 transfected with SOS-inducible beta-galactosidase reporter infected in mouse J774A1 cells assessed as SOS induction at 150 uM after 4 hrs postinfection; assay type: functional, J774.A1; outline: as §2
# Salmonella typhimurium [5] = assay: Antibacterial activity against 10 MOI Salmonella enterica subsp. enterica serovar Typhimurium G785 transfected with SOS-inducible beta-galactosidase reporter infected in mouse J774A1 cells assessed as SOS induction at 150 uM after 24 hrs postinfection; assay type: functional, J774.A1; outline: as §2
# J774.A1 [6] = assay: Cytotoxicity against mouse J774A1 cells assessed as metabolic activity at 50 uM after 24 hrs by MTT assay; assay type: ADME, cell-based; details: j774.a1, 24 h
# Outline: (§3)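 Cells seeded at 40,000/well in 96-well plates, overnight 37°C 5% CO2, then treated 24 h in fresh DMEM. MTT (4 mg/ml stock in PBS) added for up to 3 h. Formazan solubilized overnight at 37°C in SDS/dimethylformamide/acid lysis buffer, OD read at 575 nm. Paired t tests.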
# [7] = Cytotoxicity against mouse peritoneal macrophages assessed as metabolic activity upto 100 uM after 24 hrs by MTT assay; assay type: ADME, cell-based; details: peritoneal macrophage cell; outline: as §3
# [8] = Cytotoxicity against mouse peritoneal macrophages assessed as increase in metabolic activity at 150 uM after 24 hrs by MTT assay; assay type: ADME, cell-based; details: peritoneal macrophage cell; outline: as §3
# [9] = Cytotoxicity against mouse peritoneal macrophages assessed as dead cells at 100 uM by propidium iodide assay; assay type: cell-based; details: peritoneal macrophage cell
# Outline: (§4)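 Cells seeded at 300,000/well and allowed to adhere, then given fresh DMEM with or without peptide for 24 h. Cells trypsinized, stained with a mammalian Live/Dead viability/cytotoxicity kit and analyzed by flow cytometry. Wilcoxon exact test.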
# [10] = Cytotoxicity against mouse peritoneal macrophages assessed as dead cells at 150 uM by propidium iodide assay; assay type: cell-based; details: peritoneal macrophage cell; outline: as §4
# [11] = Drug uptake in mouse peritoneal macrophages assessed as dimer to monomer peptide ratio at 150 uM after 24 hrs at 37 degC by HPLC analysis; assay type: ADME, cell-based; details: peritoneal macrophage cell
# Outline: (§5)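 Macrophages were elicited in 8–12-week-old female BALB/c mice with 4% thioglycolate i.p. and harvested by lavage 4 days later. Cells were seeded at 300,000 per well for 24 h, then given unlabeled peptide in DMEM for 24 h at 37°C. Lysates were run on reverse-phase HPLC at A280. Monomer (17.5 min) and dimer (17.75 min) peak areas were compared with a standard curve. Concentration assumed 1 pl per cell; values are means of three determinations.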
# [12] = Drug uptake in mouse peritoneal macrophages assessed as dimer to monomer peptide ratio at 50 uM after 24 hrs at 37 degC by HPLC analysis; assay type: ADME, cell-based; details: peritoneal macrophage cell; outline: as §5
# J774.A1 [13] = assay: Drug uptake in mouse J774A1 cells at 1 uM after 4 hrs by confocal laser microscopy; assay type: ADME, cell-based; details: j774.a1, 4 h
# Outline: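 Cells were seeded at 200,000 per chamber-slide well and left to adhere overnight at 37°C. They were then exposed in DMEM to peptide carrying an N-terminal rhodamine label, at 37°C or, where stated, 4°C. Cells were washed three times in PBS, fixed in 4% paraformaldehyde for 30 min, and mounted in antifade. Optical slices near the cell centre were imaged by confocal laser microscopy.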
# Salmonella typhimurium [14] = assay: Antibacterial activity against Salmonella enterica subsp. enterica serovar Typhimurium SDT1416; assay type: functional
# Outline: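 MIC by NCCLS broth microdilution against GFP-expressing strain SDT1416.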
# J774.A1 [15] = assay: Drug uptake in mouse J774A1 cells assessed as dimer to monomer peptide ratio at 150 uM after 5 hrs at 4 degC by HPLC analysis; assay type: ADME, cell-based; details: j774.a1, 5 h
# Outline: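 J774A.1 cells were incubated with unlabeled peptide for 5 or 24 h at 37°C or 4°C, washed in ice-cold PBS and lysed with NP-40 buffer. Lysates were run on reverse-phase HPLC with an acetonitrile/0.1% TFA gradient and A280 fractions. Monomer (~17.5 min) and dimer (~17.75 min) peak areas were compared against a standard curve. Intracellular mM was calculated using 300,000 cells and 1 pl/cell, with concentration expressed as monomer mass.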
# Salmonella typhimurium [16] = assay: Antibacterial activity against 1 MOI Salmonella enterica subsp. enterica serovar Typhimurium infected in mouse J774A1 cells assessed as fold reduction in bacterial growth at 100 uM after 24 hrs; assay type: functional, J774.A1; outline: as §1
# Salmonella typhimurium [17] = assay: Antibacterial activity against 1 MOI Salmonella enterica subsp. enterica serovar Typhimurium infected in mouse J774A1 cells assessed as reduction in bacterial growth at 100 uM after 24 hrs; assay type: functional, J774.A1; set-up: scale not given: the % may be the effect or the level left; outline: as §1
# Salmonella typhimurium [18] = assay: Antibacterial activity against 1 MOI Salmonella enterica subsp. enterica serovar Typhimurium infected in mouse peritoneal macrophages assessed as reduction in bacterial growth at 50 uM after 24 hrs; assay type: functional; set-up: scale not given: the % may be the effect or the level left; outline: as §1
# Salmonella typhimurium [19] = assay: Antibacterial activity against 1 MOI Salmonella enterica subsp. enterica serovar Typhimurium infected in mouse peritoneal macrophages assessed as reduction in bacterial growth at 100 uM after 24 hrs; assay type: functional; set-up: scale not given: the % may be the effect or the level left; outline: as §1
# J774.A1 [20] = assay: Drug uptake in mouse J774A.1 cells assessed as total peptide concentration at 100 uM after 24 hrs at 4 degC by HPLC analysis; details: J774A.1, 24 h
# J774.A1 [21] = assay: Drug uptake in mouse J774A.1 cells assessed as dimer to monomer peptide ratio at 50 uM after 24 hrs at 4 degC by HPLC analysis; details: J774A.1, 24 h
# J774.A1 [22] = assay: Drug uptake in mouse J774A.1 cells assessed as dimer to monomer peptide ratio at 150 uM after 24 hrs at 4 degC by HPLC analysis; details: J774A.1, 24 h
# J774.A1 [23] = assay: Drug uptake in mouse J774A1 cells at 10 uM after 5 hrs in presence of 100 nM wortmannii PI3K inhibitor by confocal laser microscopy; details: j774.a1, 5 h
smiles,measurement,setting,value
N=C(N)NCCC[C@@H](NC(=O)[C@@H](CS)NC(=O)[C@@H](Cc1ccc(O)cc1)NC(=O)[C@@H](Cc1c[nH]c2ccccc12)NC(=O)[C@@H](CCCNC(=N)N)NC(=O)[C@H](N)Cc1c[nH]c2ccccc12)C(=O)O,Activity,Salmonella typhimurium [1],83%
same,Activity,Salmonella typhimurium [2],57.1%
same,Activity,Salmonella typhimurium [3],1.3%
same,Activity,Salmonella typhimurium [4],8.5%
same,Activity,Salmonella typhimurium [5],28.4%
same,Activity,J774.A1 [6],Non-toxic
same,Activity,[7],Non-toxic
same,Activity,[8],18%
same,Activity,[9],3.1%
same,Activity,[10],9.2%
same,Ratio,[11],11.4
same,Ratio,[12],0.9
same,Drug uptake,J774.A1 [13],Active
same,MIC,Salmonella typhimurium [14],64 µM
same,Ratio,J774.A1 [15],8.8
same,fold change (FC),Salmonella typhimurium [16],> 100
same,Activity,Salmonella typhimurium [17],85.1%
same,Activity,Salmonella typhimurium [18],34%
same,Activity,Salmonella typhimurium [19],45%
same,Drug uptake,J774.A1 [20],32.9 mM
same,Ratio,J774.A1 [21],7.4
same,Ratio,J774.A1 [22],15.5
same,Drug uptake,J774.A1 [23],Not Active
